Experimental findings from ChEMBL document CHEMBL3526125, “P-glycoprotein increases portal bioavailability of loperamide in mouse by reducing first-pass intestinal metabolism” (Drug Metab Dispos, 2013) are described below.

Each structure is given as a SMILES string.

A short description of data set [1]: Portal bioavailability in P-gp deficient CF-1 mouse at 0.23 mg/kg through oral gavage by LC-MS/MS analysis in presence of 1 mM ABT CYP3A inhibitor. Format: ADME, organism-based. The following applies: in vivo. The procedure, abridged:
(§1)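 Mice received oral ABT 50 mg/kg 3 h before study, plus another 50 mg/kg co-administered with loperamide 0.23 mg/kg in 300 µL 0.9% NaCl with 1% EtOH. Portal and jugular sampling over 240 min. F_G = (portal minus systemic-returned mass)/dose, using portal flow 1.45 mL/min and blood:plasma ratio 0.71. n=6.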

Data set [2] has as its system CYP3A. Put plainly: Drug metabolism in P-gp deficient CF-1 mouse intestine assessed as CYP3A-mediated […] by LC-MS/MS analysis. Format: ADME, tissue-based. The method in brief: (§2)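 Jejunum from fasted CF-1 or Mdr1a1-/- mice mounted in diffusion chambers in oxygenated KBR at 37°C; tissue used if TEER ≥250 Ω·cm². Apical loperamide 0.75–125 µM in KBR with 0.1% EtOH for 90 min. Monodemethyl- plus didemethyl-loperamide summed across tissue, AP and BL by LC-MS/MS. Fitted to Michaelis–Menten for Vmax and Km. n=3 mice × 4 tissues.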

A short description of data set [3]: Portal bioavailability in P-gp deficient CF-1 mouse at 0.23 mg/kg through oral gavage. The conditions noted are these: in vivo. Format: ADME, organism-based. The method in brief: (§3)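 Portal vein-cannulated, anesthetized CF-1 or Mdr1a1-/- mice given oral loperamide 0.23, 0.47 or 0.94 mg/kg. Portal and systemic plasma converted to blood concentration using a blood:plasma ratio of 0.71. M_portal = Q_portal (1.45 mL/min) × AUC_portal(0–4 h). M_systemic is subtracted to give M_absorbed, and F_G = M_absorbed/dose. n=6.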

Data set [4] in a line: AUC (0 to 240 mins) in P-gp competent CF-1 mouse plasma at 0.94 mg/kg through oral gavage. Set-up: time < 4 hr, dose 0.94 mg/kg, route oral. Format: ADME, organism-based. The method in brief: (§4)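 Male CF-1 (P-gp competent) or Mdr1a1-/- mice, overnight-fasted, on ketamine/xylazine anesthesia held at 37°C, portal vein-cannulated. Loperamide 0.23, 0.47 or 0.95 mg/kg by oral gavage in 300 µL 0.9% NaCl with 1% EtOH. Serial 20 µL portal blood samples over 240 min. Plasma loperamide quantified by LC-MS/MS. AUC0–240 min reported as mean ± SD, n=6.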

Data set [5] is described as follows: AUC in P-gp competent CF-1 mouse plasma at 0.47 mg/kg through systemic exposure. Details: dose 0.47 mg/kg. Format: ADME, organism-based. The method in brief:
(§5)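 Overnight-fasted, ketamine/xylazine-anesthetized CF-1 or Mdr1a1-/- mice with jugular vein cannulae. Loperamide 0.23 or 0.47 mg/kg by oral gavage in 300 µL 0.9% NaCl with 1% EtOH. Jugular blood (20 µL) taken at 10, 30, 60, 120, 180 and 240 min. Plasma loperamide measured by LC-MS/MS. AUC0–240 min, n=6.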

Data set [6] in a line: Portal bioavailability in P-gp competent CF-1 mouse at 0.47 mg/kg through oral gavage. Format: ADME, organism-based. The conditions noted are these: in vivo. The method in brief: as §3
Data set [7] can be described thus: AUC (0 to 240 mins) in P-gp deficient CF-1 mouse plasma at 0.94 mg/kg through oral gavage. Format: ADME, organism-based. Details: time < 4 hr, dose 0.94 mg/kg, route oral. The procedure, abridged:
as §4

A short description of data set [8]: AUC (0 to 240 mins) in P-gp competent CF-1 mouse plasma at 0.23 mg/kg through oral gavage. Format: ADME, organism-based. Set-up: time < 4 hr, dose 0.23 mg/kg, route oral. The method in brief: as §4
A short description of data set [9]: Portal bioavailability in P-gp competent CF-1 mouse at 0.23 mg/kg through oral gavage by LC-MS/MS analysis in presence of 1 mM ABT CYP3A inhibitor. Format: ADME, organism-based. The following applies: in vivo. The method in brief: as §1
Data set [10] in a line: AUC (0 to 240 mins) in P-gp deficient CF-1 mouse plasma at 0.47 mg/kg through oral gavage. Type of data set: ADME, organism-based. Set-up: time < 4 hr, dose 0.47 mg/kg, route oral. The procedure, abridged:
as §4

Data set [11] is described as follows: Drug metabolism in P-gp deficient CF-1 mouse intestine assessed as CYP3A-mediated metabolite formation […]. The conditions noted are these: excised jejunum tissue. Format: ADME, tissue-based.
A short description of data set [12]: AUC in P-gp deficient CF-1 mouse plasma at 0.47 mg/kg through systemic exposure. Format: ADME, organism-based. Set-up: dose 0.47 mg/kg. The procedure, abridged: as §5
The nature of data set [13]: AUC in P-gp competent CF-1 mouse plasma at 0.23 mg/kg through systemic exposure. Format: ADME, organism-based. Set-up: dose 0.23 mg/kg. The method in brief: as §5
The test system of data set [14] is CYP3A. The data set is described as follows: Drug metabolism in P-gp competent CF-1 mouse intestine assessed as CYP3A-mediated […] by LC-MS/MS analysis. Format: ADME, tissue-based. The procedure, abridged: as §2
The nature of data set [15]: Portal bioavailability in P-gp deficient CF-1 mouse at 0.47 mg/kg through oral gavage. The following applies: in vivo. Format: ADME, organism-based. The procedure, abridged:
as §3

The nature of data set [16]: Portal bioavailability in P-gp competent CF-1 mouse at 0.23 mg/kg through oral gavage. Type of data set: ADME, organism-based. The conditions noted are these: in vivo. The procedure, abridged: as §3
A short description of data set [17]: Portal bioavailability in P-gp deficient CF-1 mouse at 0.94 mg/kg through oral gavage. Type of data set: ADME, organism-based. The following applies: in vivo. The method in brief:
as §3

Data set [18] can be described thus: AUC (0 to 240 mins) in P-gp deficient CF-1 mouse plasma at 0.23 mg/kg through oral gavage. Type of data set: ADME, organism-based. Set-up: time < 4 hr, dose 0.23 mg/kg, route oral. The method in brief:
as §4

Data set [19] can be described thus: AUC in P-gp deficient CF-1 mouse plasma at 0.23 mg/kg through systemic exposure. Format: ADME, organism-based. Set-up: dose 0.23 mg/kg. The procedure, abridged: as §5
Data set [20] can be described thus: Drug metabolism in P-gp competent CF-1 mouse intestine assessed as CYP3A-mediated metabolite formation […]. Type of data set: ADME, tissue-based. The following applies: excised jejunum tissue.
Data set [21] in a line: AUC (0 to 240 mins) in P-gp competent CF-1 mouse plasma at 0.47 mg/kg through oral gavage. Set-up: time < 4 hr, dose 0.47 mg/kg, route oral. Format: ADME, organism-based. The procedure, abridged: as §4
The nature of data set [22]: Drug metabolism in P-gp competent CF-1 mouse intestine assessed as CYP3A-mediated metabolite formation measured per cm'2 of tissue by LC-MS/MS analysis in presence of 100 uM Cyp3a oxidative metabolism inhibitor troleandomycin. Type of data set: ADME, tissue-based.
The nature of data set [23]: AUC (0 to 120 mins) in P-gp competent CF-1 mouse plasma at 0.4 mg/kg through oral gavage in presence of 1 mM ABT CYP3A inhibitor. Set-up: time < 2 hr, dose 0.4 mg/kg, route oral. Format: ADME, organism-based.
Data set [24] can be described thus: AUC (0 to 120 mins) in P-gp competent CF-1 mouse plasma at 0.4 mg/kg through oral gavage. Type of data set: ADME, organism-based. Details: time < 2 hr, dose 0.4 mg/kg, route oral. The procedure, abridged: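 Mice were anaesthetised with IP ketamine 140 mg/kg and xylazine 15 mg/kg, kept at 37°C, and portal vein-cannulated. Pretreatment was saline or oral ABT at 50 mg/kg. Portal-circulation AUC0–120 min was calculated.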

The nature of data set [25]: Drug metabolism in P-gp deficient CF-1 mouse intestine assessed as CYP3A-mediated metabolite formation measured per cm'2 of tissue by LC-MS/MS analysis in presence of 100 uM Cyp3a oxidative metabolism inhibitor troleandomycin. Type of data set: ADME, tissue-based.

By Km is commonly meant the concentration of substrate that gives half-maximal velocity. As a reminder, the AUC(0-t) is the area under the concentration-time curve up to a stated or last time point. As usually defined, the AUC is the area under the concentration-time curve, a measure of exposure. Low readings indicate low exposure, high ones high exposure. As to `CN(C)C(=O)C(CCN1CCC(O)(c2ccc(Cl)cc2)CC1)(c1ccccc1)c1ccccc1` [LOPERAMIDE], the Fg in [1] came out at 28%; in [3], 0.4%; in [6] it was 1.7%; in data set [9], 3.6%; in data set [15] it was 1.1%; in [16], 2.6%. The Fg in data set [17] amounted to 17%. For the same compound, the values for the Km in the data set on CYP3A [2] and in the data set on CYP3A [14] were 4.5 µM and 22 µM, respectively. In addition, the AUC(0-t) at 4 h in data set [4] was 81.7 ng·h/mL; in data set [7], 95 ng·h/mL; in [8], 4.43 ng·h/mL; in data set [10], 7 ng·h/mL; in [18] it was 1.5 ng·h/mL; in data set [21], 4.48 ng·h/mL. Besides, the AUC is 0.517 ng·h/mL in data set [5], 4.33 ng·h/mL in data set [12], 0.933 ng·h/mL in data set [13] and 1.03 ng·h/mL in data set [19]. Also, the Vmax was 30 pmol/min/cm² in data set [11] and 31 pmol/min/cm² in [20].

`C[C@]12CC[C@H]3[C@@H](CCC4=CC(=O)CC[C@@]43C)[C@@H]1CC[C@@H]2O` [TESTOSTERONE]: the Vmax in data set [22] and in [25] was 0.5 pmol/min throughout. Further, the figures for the AUC(0-t) at 2 h in data set [23] and in data set [24] were 1 ng·h/mL and 43.3 ng·h/mL, respectively.
